Measured values collected from several papers.
Target: Dual specificity tyrosine-phosphorylation-regulated kinase 1A (DYRK1A, Homo sapiens, UniProt Q13627)
Read-out: enzyme activity
Mode: inhibitor

O=C(O)c1ccc2c(c1)nc(NCCc1ccccc1)c1ncncc12
remaining activity (radiometric; 1 µM): 19%

COc1cc(Cl)c(C(=O)N[C@@H](CN[C@H]2CC[C@@H](N)CC2)Cc2ccc(C#N)cc2)cc1-c1ccc(CN[C@H](C)c2ccc(C)cc2)o1
remaining activity (1 µM): 120%

COc1cc(Nc2cnc(C#N)c(O[C@H](C)CN(C)C)n2)ncc1-c1cnn(C)c1
remaining activity (radiometric; 10 µM): 79%

Cc1sc(C(=O)NC2COC2)cc1-n1cc(NC(=O)Nc2c(F)cccc2Cl)cn1
remaining activity (10 µM): 95.5%

Nc1nc(NC2CCCCC2)sc1C(=O)c1ccccc1
remaining activity (10 µM): 25%

Oc1cccc(-c2nc(N3CCOCC3)c3oc4ncccc4c3n2)c1
remaining activity (10 µM): 59%

COc1ccc(C(=O)Nc2sc3c(c2C(N)=O)CCCC3)cc1OC
remaining activity (0.5 µM): 97.4%

O=C(O)c1ccc2c(c1)nc(Nc1ccc(F)c(Cl)c1)c1ccncc12
remaining activity (radiometric; 1 µM): 0%

O=c1c2ccccc2[nH]c(=S)n1CCN1CCC(=C(c2ccc(F)cc2)c2ccc(F)cc2)CC1
remaining activity (0.5 µM): 99.9%

CC(C)(C)c1nc2c(s1)c1nc(N)ncc1c1ccc(NS(=O)(=O)c3c(F)cccc3F)c(F)c12
remaining activity (radiometric; 1 µM): 88%

O=C(O)c1ccc2c(c1)nc(Nc1ccccc1Cl)c1ncncc12
remaining activity (radiometric; 1 µM): 11%

O=C(O)c1ccc2c3c1cccc3c(=O)n1c3ccccc3nc21
remaining activity (0.5 µM): 55.5%

O=C(Nc1cnn(-c2csc(C(=O)NC3COC3)c2)c1)Nc1c(F)cccc1Cl
remaining activity (5 µM): 75.1%

CC(C)(C)C(=O)c1sc(NC2CCCCC2)nc1N
remaining activity (10 µM): 88%

COc1cccc(CCNc2nc3cc(C(=O)O)ccc3c3cnccc23)c1
remaining activity (radiometric; 1 µM): 12%
